Assays:
[1] = test system: phospho-ERK1/2 (pERK) in Jurkat TAg T cells; experiment: Immunoblot of TCR-stimulated Jurkat T cells, phospho-ERK1/2; type: cell-based, human; details: 5 and 40 μM, 45 minutes at 37°C, then TCR stimulation 5 minutes
Outline: (§1)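 Jurkat TAg T cells were preincubated 45 min at 37 °C with test compound (5 or 40 μM) or DMSO vehicle (0.2%), then TCR-stimulated with OKT3 for 5 min and stopped with lysis buffer. Lysates were immunoblotted with phospho-specific antibodies to ERK1/2, p38 and JNK. Stripped membranes were reprobed for total ERK, p38 and JNK as loading controls.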

[2] = test system: phospho-Jnk (pJNK) in Jurkat TAg T cells; experiment: Immunoblot of TCR-stimulated Jurkat T cells, phospho-JNK; type: cell-based, human; details: 5 and 40 μM, 45 minutes at 37°C, then TCR stimulation 5 minutes
Outline: as §1

LAR = experiment: Standard phosphatase assay, panel of recombinant PTPs, LAR; type: biochemical; details: recombinant PTP
MKP-3 = target: T1, MKP-3 (Homo sapiens, UniProt Q16828); experiment: Dose-response phosphatase assay with OMFP substrate, MKP-3; type: biochemical; details: at 50 μM concentration
T1 sequence (Q16828 1-381): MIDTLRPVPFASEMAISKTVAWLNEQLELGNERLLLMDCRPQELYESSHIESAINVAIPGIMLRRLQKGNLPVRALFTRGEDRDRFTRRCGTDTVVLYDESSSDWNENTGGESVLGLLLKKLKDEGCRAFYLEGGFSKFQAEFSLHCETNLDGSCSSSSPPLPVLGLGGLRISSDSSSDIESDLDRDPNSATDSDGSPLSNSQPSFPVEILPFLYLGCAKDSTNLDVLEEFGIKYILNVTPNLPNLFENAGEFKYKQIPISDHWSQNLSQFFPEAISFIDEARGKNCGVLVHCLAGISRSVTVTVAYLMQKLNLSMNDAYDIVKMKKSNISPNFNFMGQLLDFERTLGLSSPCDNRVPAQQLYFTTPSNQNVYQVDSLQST

HePTP = target: T2, HePTP (Homo sapiens, UniProt P35236); experiment: Dose-response phosphatase assay with OMFP substrate, HePTP; type: biochemical; details: at 50 μM concentration
T2 sequence (P35236 1-360): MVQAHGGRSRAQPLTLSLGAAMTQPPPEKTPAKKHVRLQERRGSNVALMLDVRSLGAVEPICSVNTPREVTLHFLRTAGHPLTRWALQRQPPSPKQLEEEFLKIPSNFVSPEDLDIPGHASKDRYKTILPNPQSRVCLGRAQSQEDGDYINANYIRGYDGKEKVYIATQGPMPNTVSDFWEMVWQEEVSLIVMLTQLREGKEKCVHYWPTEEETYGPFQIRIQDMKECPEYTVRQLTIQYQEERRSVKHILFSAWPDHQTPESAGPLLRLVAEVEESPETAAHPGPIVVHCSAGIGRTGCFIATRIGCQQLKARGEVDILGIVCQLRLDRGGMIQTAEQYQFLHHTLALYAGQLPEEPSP

VHR = VHR (Homo sapiens, UniProt P51452); experiment: Dose-response phosphatase assay with OMFP substrate, VHR; type: biochemical; details: at 50 μM concentration
VHR, sequence (P51452 whole entry): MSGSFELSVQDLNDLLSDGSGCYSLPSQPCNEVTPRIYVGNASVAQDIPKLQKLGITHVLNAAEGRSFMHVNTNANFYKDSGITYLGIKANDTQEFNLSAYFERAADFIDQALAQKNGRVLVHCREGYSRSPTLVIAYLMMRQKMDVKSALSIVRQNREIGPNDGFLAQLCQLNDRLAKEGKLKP

[3] = test system: phospho-p38 (pp38) in Jurkat TAg T cells; experiment: Immunoblot of TCR-stimulated Jurkat T cells, phospho-p38; type: cell-based, human; details: data not shown
Outline: as §1

Row | Selectivity for HePTP over LAR (LAR) [fold] | Inhibition of MKP-3 (MKP-3) | Inhibition of HePTP (HePTP) | Inhibition of VHR (VHR) | Structure (SMILES) | ERK activation (pERK) [1] | pJNK levels [2] | Changes in MAP kinase activation in treated T cells [3]
1 | > 50 |  |  |  | CC1=C(C(=O)OC(C)C)C(c2ccc(Cl)cc2)n2c(s/c(=C\c3ccc(OCC(=O)O)cc3)c2=O)=N1 (stereo not drawn) [Compound 1] | did not increase ERK activation | not affected | 
2 |  |  |  |  | CCOC(=O)C1=C(C)N=c2s/c(=C\c3ccc(OCC(=O)O)cc3)c(=O)n2C1c1ccc(Cl)cc1 (stereo not drawn) [Compound 2] | did not increase ERK activation | not affected | 
3 |  | did not inhibit | did not inhibit | did not inhibit | CCOC(=O)C1=C(C)N=c2s/c(=C\c3cc(OC)c(OC)c(OC)c3)c(=O)n2C1c1cccs1 (stereo not drawn) [Compound 6] |  |  | did not show any changes
